Measured values as given in ChEMBL document CHEMBL1144816, “Potential anticancer activity of naturally occurring and semisynthetic derivatives of aculeatins A and B from Amomum aculeatum” (2008).
The source made the active and inactive calls. No cut-off for these calls is given here.

Columns and labels:
[1] = test system: Lu1; assay: Cytotoxicity against human Lu1 cells; assay type: functional; details: read-out: ED50 (the source's name)
[2] = test system: LNCaP; assay: Cytotoxicity against human LNCaP cells; assay type: functional; details: read-out: ED50 (the source's name)
[3] = test system: MCF7; assay: Cytotoxicity against human MCF7 cells; assay type: functional; details: read-out: ED50 (the source's name)
[4] = test system: Lu1; assay: Inhibition of human Lu1 cells propagated in hollow fibers via intraperitoneal site of immunodeficient mouse at 6.25 to 50 mg/kg after 3 to 6 days; assay type: functional, organism-based
Procedure, shortened: (§1)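 Lu1, LNCaP or MCF-7 cells in hollow fibers implanted subcutaneously or intraperitoneally in immunodeficient mice. Dosing was once daily by intraperitoneal injection at 6.25, 12.5, 25 or 50 mg/kg on days 3–6 after implantation. Growth inhibition was measured against vehicle-treated animals.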

[5] = test system: LNCaP; assay: Inhibition of human LNCaP cells propagated in hollow fibers via intraperitoneal site of immunodeficient mouse at 6.25 to 50 mg/kg after 3 to 6 days; assay type: functional, organism-based; procedure, shortened: as §1
[6] = Antitumor activity against human A2780S cells xenografted in mouse at 3 mg/kg relative to control; assay type: functional, A2780
Procedure, shortened: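 Mice bearing human A2780S ovarian carcinoma xenografts; dosed at 3 mg/kg/injection; activity read out as log cell kill versus control; run per a previously published protocol.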

[7] = test system: MCF7; assay: Inhibition of human MCF7 cells propagated in hollow fibers via subcutaneous site of immunodeficient mouse at 6.25 to 50 mg/kg after 3 to 6 days; assay type: functional, organism-based; procedure, shortened: as §1
[8] = test system: LNCaP; assay: Inhibition of human LNCaP cells propagated in hollow fibers via subcutaneous site of immunodeficient mouse at 6.25 to 50 mg/kg after 3 to 6 days; assay type: functional, organism-based; procedure, shortened: as §1
[9] = test system: MCF7; assay: Inhibition of human MCF7 cells propagated in hollow fibers via intraperitoneal site of immunodeficient mouse at 6.25 to 50 mg/kg after 3 to 6 days; assay type: functional; details: dose mg/kg 6.25-50; procedure, shortened: as §1
[10] = test system: P388; assay: Antitumor activity against mouse P388 lymphocytic leukemia model at 15 mg/kg, ip relative to control; assay type: functional; details: route intraperitoneal
Procedure, shortened: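 Murine P388 lymphocytic leukemia in vivo. Compound given by intraperitoneal injection at 15 mg/kg/injection. Activity expressed as T/C (%) relative to control.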

[11] = test system: Lu1; assay: Inhibition of human Lu1 cells propagated in hollow fibers via subcutaneous site of immunodeficient mouse at 6.25 to 50 mg/kg after 3 to 6 days; assay type: functional, organism-based; procedure, shortened: as §1

| Compound | EC50 ([1]; Homo sapiens, Lu1) [nM] | EC50 ([2]; Homo sapiens, LNCaP) [nM] | EC50 ([3]; Homo sapiens, MCF7) [nM] | also measured |
| --- | --- | --- | --- | --- |
| CCCCCCCCCCCCC[C@@H]1C[C@@H](OC(=O)c2c(Br)c(Br)c(Br)c(Br)c2C(=O)O)C[C@]2(CCC3(C=CC(=O)C=C3)O2)O1 | 10300 | 5100 | 4700 | – |
| CCCCCCCCCCCCC[C@@H]1C[C@@H](OC(=O)c2cc(F)c(Cl)nc2Cl)C[C@]2(CCC3(C=CC(=O)C=C3)O2)O1 | 22200 | 17900 | 14600 | – |
| CCCCCCCCCCCCC[C@@H]1C[C@@H](O)C[C@@]2(CC[C@]3(C=CC(=O)C[C@@H]3O)O2)O1 (relative stereo) [ACULEATOL E] | 1800 | 4400 | 3900 | – |
| CCCCCCCCCCCCC[C@@H]1C[C@@H](OC(=O)c2ccc(Br)cc2)C[C@]2(CCC3(C=CC(=O)C=C3)O2)O1 | 1300 | 800 | 700 | – |
| CCCCCCCCCCCCC[C@@H]1C[C@@H](OC(C)=O)C[C@@]2(CCC3(C=CC(=O)C=C3)O2)O1 | 5700 | 2200 | 3500 | – |
| CCCCCCCCCCCCC[C@@H]1CC(=O)C[C@]2(CCC3(C=CC(=O)C=C3)O2)O1 | 30500 | 22100 | 7500 | – |
| CCCCCCCCCCCCCCC[C@@H](O)CC1(OC)CCC2(C=CC(=O)C=C2)O1 (stereo in doubt; 6) | – | – | – | EC50 [1]: 900 nM; EC50 [2]: 700 nM; EC50 [3]: 900 nM |
| CCCCCCCCCCCCC[C@@H]1C[C@@H](OC(=O)[C@@]23CC[C@@](C)(C(=O)O2)C3(C)C)C[C@]2(CCC3(C=CC(=O)C=C3)O2)O1 | 4000 | 3000 | 3200 | – |
| CCCCCCCCCCCCC[C@@H]1C[C@@H](OC(=O)COCC(=O)O)C[C@]2(CCC3(C=CC(=O)C=C3)O2)O1 | 3400 | 1900 | 1300 | – |
| CCCCCCCCCCC[C@@H]1C[C@H](O)C[C@@]2(CCC3(C=CC(=O)C=C3)O2)O1 (relative stereo) [ACULEATIN E] | 1800 | 1800 | 500 | – |
| CCCCCCCCCCCCC[C@@H]1C[C@@H](O)C[C@]2(CCC3(C=CC(=O)C=C3)O2)O1 [ACULEATIN A] | 1000 | 500 | 200 | Activity [4]: inactive; Activity [5]: inactive; LCK [6]: 0.4; Activity [7]: inactive; Activity [8]: inactive; Inhibition [9]: 10%; T/C [10]: 122%; Activity [11]: inactive |
| CCCCCCCCCCCCCCC[C@@H](O)CC1(OC)CCC2(C=CC(=O)C=C2)O1 (stereo in doubt; 7) | 500 | 900 | 700 | – |
| CCCCCCCCCCCCC[C@@H]1C[C@@H](OC(C)=O)C[C@]2(CCC3(C=CC(=O)C=C3)O2)O1 | 2600 | 1100 | 1500 | – |
| CCCCCCCCCCCCC[C@@H]1C[C@@H](O)C[C@@]2(CCC3(C=CC(=O)C=C3)O2)O1 [ACULEATINS B] | 3100 | 1200 | 1900 | – |
| CCCCCCCCCCC[C@@H]1C[C@@H](O)C[C@]2(CCC3(C=CC(=O)C=C3)O2)O1 (relative stereo) [ACULEATIN F] | 1000 | 700 | 500 | – |
| CCCCCCCCCCCCC[C@@H]1C[C@@H](OC(=O)c2c(Cl)c(Cl)c(Cl)c(Cl)c2C(=O)O)C[C@]2(CCC3(C=CC(=O)C=C3)O2)O1 | 12800 | 5800 | 4800 | – |
